The values that follow come from paper PMC6661244 (Investigative Radiology, 2019).

Molecules are shown by their SMILES. Entries after “also recorded” stand apart in the source; their conditions may differ.

Data set [1] is described as follows: Metabolism: HPLC analysis of plasma and urine samples. It counts as in vivo. The following applies: Beagle dogs, 0.2 mmol Gd/kg IV. A digest of the protocol:
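Urine and plasma from Beagle dogs given a 153Gd-labelled test compound (0.2 mmol Gd/kg IV) were analysed by radio-HPLC. Separation used a C18 column at 4°C, with detection by a flow scintillation analyser.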

Data set [2] in a line: Nuclear magnetic relaxation dispersion. It is filed as physicochemical.
Data set [3] concerns hepatic colorectal metastases. The following applies: rats, 0.1 mmol Gd/kg intravenously, 9.4 T, compared with gadobutrol; cited from earlier work.
Another data set is described as follows: Osmolality. It is filed as physicochemical. The following applies: 0.5-M solution; Guerbet measurements. A digest of the protocol: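 Vapour-pressure osmometry on a 0.5 M solution, triplicate readings. The osmometer was calibrated before each use with 100, 290 and 1000 mOsm/kg H2O standards.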
The next data set in a line: Viscosity. The following applies: 0.5 M. It counts as physicochemical. The essentials:
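Cone-and-plate rotational rheometry (60 mm, 2° cone) on a 0.5 M solution at 37°C. Shear rate was recorded at applied stresses of 1–5 Pa, and viscosity was taken from the slope of stress versus shear rate.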

The format of data set [4] is physicochemical. The following applies: 2.5 mM GBCA and ZnCl2, phosphate buffer pH 7, 335 mM, 37°C, 0.47 T, up to 5 days.

On to `O=C(CCC(C(=O)[O-])N1CCN(C(CCC(=O)NCC(O)CO)C(=O)[O-])Cc2cccc(n2)CN(C(CCC(=O)NCC(O)CO)C(=O)[O-])CC1)NCC(O)CO.[Gd+3]` (centres unmarked) [Gadopiclenol, gadolinium chelate of 2,2′,2″-(3,6,9-triaza-1(2,6)-pyridinacyclodecaphane-3,6,9-triyl)tris(5-((2,3-dihydroxypropyl)amino)-5-oxopentanoic acid)], for which the “Metabolites in plasma and urine samples (HPLC)” value in data set [1] is given as “No metabolites were found; also recorded: only unchanged gadopiclenol”. For the same compound, the “Relaxivity r1 at 37°C” value in data set [2] (3 T, in human serum, extrapolated from NMRD profiles) is 11.6 mM⁻¹ s⁻¹. Further, the “r1 relaxivity (NMRD profile)” value in data set [2] (300 MHz, ie, 7 T field, water, 37°C) worked out at 10.68 mM⁻¹ s⁻¹. Further, the Lesion enhancement result in data set [3] is recorded as “significantly better lesions enhancement”. Also, the “Osmolality at 37°C at marketed concentration” value in the data set “Osmolality” amounted to 843 mOsm/kg H2O. In “Viscosity”, the “Viscosity at 37°C” value is 7.6 mPa·s. Moreover, the “r1(t)/r1(t0) ratio over time in the presence of Zn^2+ and phosphate” value in data set [4] is reported as “remained constant”.

As for `CNC[C@H](O)[C@@H](O)[C@H](O)[C@H](O)CO.O=C([O-])CN1CCN(CC(=O)[O-])CCN(CC(=O)O)CCN(CC(=O)[O-])CC1.[Gd+3]` [Gadoterate (Meglumine Salt), reference compound], the “r1(t)/r1(t0) ratio over time in the presence of Zn^2+ and phosphate” value in data set [4] was “remained constant”.
